We go through two compounds from ChEMBL document CHEMBL3352173, “Optimization of pyrrolamide topoisomerase II inhibitors toward identification of an antibacterial clinical candidate (AZD5099)” (J Med Chem, 2014).

Usually clearance stands for the rate of elimination divided by the concentration. Broadly, the fraction unbound is the share of the substance not bound to proteins or other matrix. By AUC is commonly meant the area under the concentration-time curve, a measure of exposure. A word on the bioavailability: it is the share of a dose that reaches the circulation, judged against a reference dose that is usually intravenous. A lower bioavailability goes with poor availability. By IC50 is commonly meant the concentration at which inhibition is half-maximal. Read a low IC50 as higher potency. Usually logD stands for the decadic logarithm of the distribution of all forms, ionised or not, between an organic phase and buffer at a given pH. Low values mean lower lipophilicity, high ones higher lipophilicity. One may read the pKa as the negative logarithm of the acid dissociation constant. A low value points to a stronger acid or weaker base. Usually solubility stands for the dissolved amount per volume that the medium holds. Low values mean a poorly soluble substance, high ones a readily soluble substance.

In brackets after ≈: the same amount, converted by molar mass.

The nature of data set [1]: Clearance in CD1 mouse at 10 mg/kg, iv. It counts as ADME, organism-based. Details: dose 10 mg/kg, route intravenous. Conditions: in vivo.
Another data set concerns Mus musculus. The data set is described as follows: fAUC in methicillin-sensitive Staphylococcus aureus ARC516 infected in neutropenic CD1 mouse thigh model at 30 mg/kg, ip q6. Format: ADME, organism-based. More on the design: dose 30 mg/kg, route intraperitoneal. Conditions: in vivo.
Data set [2] is described as follows: Clearance in TR-negative Wistar rat at 10 mg/kg, iv. It counts as ADME, organism-based. More on the design: dose 10 mg/kg, route intravenous. Conditions: in vivo.
Data set [3] relates to Staphylococcus aureus. Description: Antibacterial activity against methicillin-sensitive Staphylococcus aureus ARC516 infected in ip dosed neutropenic CD1 mouse thigh model assessed as decrease in bacterial viable counts treated for q6. It counts as functional. Conditions: ARC516, Thigh muscle.
The nature of data set [4]: Clearance in rat at 10 mg/kg, iv. Format: ADME, organism-based. Details: dose 10 mg/kg, route intravenous. Conditions: in vivo.
The test system of another data set is Streptococcus pyogenes. The data set is described as follows: Antimicrobial activity against Streptococcus pyogenes by broth microdilution/CLSI method. Format: functional. On the technique in general: Dilution methods test growth across graded concentrations, often in twofold steps.
For data set [5], the system named is Staphylococcus aureus. The data set is described as follows: Antimicrobial activity against methicillin-sensitive Staphylococcus aureus by broth microdilution/CLSI method. Conditions: Staphylococcus aureus; read-out: MIC. Format: functional.
For another data set, the system named is Haemophilus influenzae. Description: Antimicrobial activity against Haemophilus influenzae by broth microdilution/CLSI method. Conditions: Haemophilus influenzae; read-out: MIC. Format: functional.
Data set [6] concerns Staphylococcus aureus. Description: Antibacterial activity against methicillin-sensitive Staphylococcus aureus ARC516 infected in neutropenic CD1 mouse thigh model assessed as decrease in bacterial viable counts at 30 mg/kg, ip q6. It counts as functional. Conditions: route intraperitoneal. A digest of the protocol:
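Read-out is viable CFU recovered from the infected thigh after treatment. The change is expressed as log CFU relative to the bacterial burden at the start of treatment (the pre-treatment inoculum). Untreated infected controls are run in parallel and counted over the same infection-to-treatment interval.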

A short description of data set [7]: Percentage unbound in human plasma. It counts as ADME, cell-free.
Data set [8] is described as follows: AUC in methicillin-sensitive Staphylococcus aureus ARC516 infected in neutropenic CD1 mouse thigh model at 30 mg/kg, ip q6. Details: dose 30 mg/kg, route intraperitoneal. Format: ADME, organism-based. Conditions: in vivo.
Data set [9] has as its system Staphylococcus aureus. Description: Antimicrobial activity against methicillin, quinolone-resistant Staphylococcus aureus by broth microdilution/CLSI method. Format: functional. Conditions: Staphylococcus aureus; read-out: MIC.
For data set [10], the system named is Escherichia coli. Description: Antimicrobial activity against Escherichia coli tolC- by broth microdilution/CLSI method. Format: functional. Conditions: Escherichia coli; read-out: MIC.
Data set [11] in a line: Percentage unbound in dog plasma. It counts as ADME, cell-free, Canis lupus familiaris.
In data set [12] the test system is Escherichia coli. The data set is described as follows: Antimicrobial activity against wild-type Escherichia coli Eco523 by broth microdilution/CLSI method. Format: functional. Conditions: Escherichia coli, Eco523; read-out: MIC.
In another data set the test system is Streptococcus pneumoniae. The data set is described as follows: Antibacterial activity against Streptococcus pneumoniae by broth microdilution/CLSI method. Conditions: Streptococcus pneumoniae; read-out: MIC. It counts as functional.
Data set [13] can be described thus: Bioavailability in Wistar rat at 10 mg/kg, […]. It counts as ADME, organism-based. Conditions: in vivo.
Data set [14] can be described thus: Percentage unbound in rat plasma. Format: ADME, cell-free.
In the next data set the target is DNA gyrase subunit B (Staphylococcus aureus, UniProt P0A0K8). The data set is described as follows: Inhibition of ATPase activity of Staphylococcus aureus GyrB. The gist of the method: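 IC50 was determined against S. aureus GyrB in the routine screening assay. The enzyme concentration limits resolution below 10 nM.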
A short description of data set [15]: Ratio of MIC for methicillin, quinolone-resistant Staphylococcus aureus to fraction unbound in human plasma. It counts as ADME.
A short description of data set [16]: Clearance in Wistar rat at 10 mg/kg, iv. Format: ADME, organism-based. Conditions: in vivo. More on the design: dose 10 mg/kg, route intravenous.
Data set [17] is described as follows: Bioavailability in dog at 10 mg/kg, iv. It counts as ADME, organism-based, Canis lupus familiaris. Conditions: plasma.
A short description of data set [18]: Octanol-phosphate buffer distribution coefficient, log D of the compound at pH 7.4 by shake flask method. It counts as physicochemical.
Data set [19] can be described thus: Clearance in dog at 10 mg/kg, iv. Conditions: plasma. It counts as ADME, organism-based, Canis lupus familiaris. Details: dose 10 mg/kg, route intravenous.
A further data set deals with Moraxella catarrhalis. The data set is described as follows: Antimicrobial activity against Moraxella catarrhalis by broth microdilution/CLSI method. Format: functional. Conditions: Moraxella catarrhalis; read-out: MIC.
Data set [20] is described as follows: Dissociation constant, pKa of the compound. It counts as physicochemical.
Data set [21] can be described thus: Solubility of the compound. It counts as physicochemical.
The nature of data set [22]: Percentage unbound in mouse plasma. It counts as ADME, cell-free.
Data set [23] in a line: Bioavailability in CD1 mouse at 10 mg/kg, […]. Format: ADME, organism-based. Conditions: in vivo.
The test system of data set [24] is Staphylococcus aureus. The data set is described as follows: Antimicrobial activity against 2 times drug resistance selected Staphylococcus aureus ARC516-2F by broth microdilution/CLSI method. It counts as functional.
The test system of data set [25] is Staphylococcus aureus. The data set is described as follows: Antimicrobial activity against 2 times drug resistance selected Staphylococcus aureus ARC516-1F by broth microdilution/CLSI method. Format: functional.
The subject of data set [26] is Staphylococcus aureus. Description: Antimicrobial activity against Staphylococcus aureus ARC516 by broth microdilution/CLSI method. Format: functional.

Chain of DNA gyrase subunit B (P0A0K8 whole entry): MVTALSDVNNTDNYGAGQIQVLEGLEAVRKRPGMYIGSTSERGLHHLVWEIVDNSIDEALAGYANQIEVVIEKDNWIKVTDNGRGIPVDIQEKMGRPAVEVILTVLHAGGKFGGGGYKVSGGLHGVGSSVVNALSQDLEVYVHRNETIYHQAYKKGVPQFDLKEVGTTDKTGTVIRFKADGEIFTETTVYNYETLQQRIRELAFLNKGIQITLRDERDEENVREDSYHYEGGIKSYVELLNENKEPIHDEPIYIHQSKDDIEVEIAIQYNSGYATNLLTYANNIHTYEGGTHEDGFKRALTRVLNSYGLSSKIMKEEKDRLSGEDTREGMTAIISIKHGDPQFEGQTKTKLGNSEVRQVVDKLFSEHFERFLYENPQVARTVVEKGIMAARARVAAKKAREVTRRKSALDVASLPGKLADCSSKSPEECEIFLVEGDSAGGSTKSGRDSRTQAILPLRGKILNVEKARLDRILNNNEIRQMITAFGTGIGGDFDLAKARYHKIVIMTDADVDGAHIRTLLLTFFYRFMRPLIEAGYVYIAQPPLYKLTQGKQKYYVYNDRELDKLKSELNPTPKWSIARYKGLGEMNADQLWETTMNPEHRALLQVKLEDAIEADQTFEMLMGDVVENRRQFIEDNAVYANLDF

Regarding `CO[C@H]1CN(c2nc(-c3ncccn3)c(C(=O)O)s2)CC[C@H]1NC(=O)c1[nH]c(C)c(Cl)c1Cl`, the clearance in [1] is 22 mL/min/kg; in [2] it was 9.3 mL/min/kg; in data set [4] it was 34 mL/min/kg; in data set [16] it was 18 mL/min/kg; in data set [19], 1.9 mL/min/kg. In the data set on Mus musculus, the fAUC is 6.7 µg·h/mL. In addition, the MIC in the data set on Staphylococcus aureus [3] was 0.06 µg/mL (≈ 0.117 µM); against Streptococcus pyogenes it was 0.016 µg/mL (≈ 0.0313 µM); with Staphylococcus aureus [5] it was 0.09 µg/mL (≈ 0.176 µM); in the data set with Haemophilus influenzae it was 0.2 µg/mL (≈ 0.391 µM); in the data set on Staphylococcus aureus [9] it was 0.12 µg/mL (≈ 0.235 µM); in the data set on Escherichia coli [10], 0.5 µg/mL (≈ 0.978 µM). Besides, the MIC in the data set with Escherichia coli [12] turned out to be 23 µg/mL (≈ 45 µM); in the data set with Streptococcus pneumoniae, 8 ng/mL (≈ 0.0156 µM); in the data set on Moraxella catarrhalis it was 0.031 µg/mL (≈ 0.0606 µM). The deltalog10CFU in the data set on Staphylococcus aureus [6] is -1.57. The fraction unbound worked out at 0.096 in data set [7], 0.24 in data set [11], 0.19 in data set [14] and 0.18 in data set [22]. The compound also came in with an AUC in data set [8] of 37600 ng·h/mL. Further, the bioavailability in [13], in data set [17] and in [23] was 100% in each case. Moreover, on DNA gyrase subunit B, the IC50 is under 10 nM. In addition, in data set [15], the Ratio worked out at 1.25. This compound also showed a logD in data set [18] of 0.54. Also, the pKa in data set [20] is 5.2. For the same compound, in data set [21], the solubility stood at 350 µM (≈ 179 µg/mL).
With `CC(=O)NC[C@H]1CN(c2ccc(N3CCOCC3)c(F)c2)C(=O)O1` [LINEZOLID], the MIC was found to be 0.5 µg/mL (≈ 1.48 µM) in the data set on Staphylococcus aureus [24], 1 µg/mL (≈ 2.96 µM) in the data set on Staphylococcus aureus [25] and 1 µg/mL (≈ 2.96 µM) against Staphylococcus aureus [26].
